Results published in ChEMBL document CHEMBL5252546, “Salutaxel, a Conjugate of Docetaxel and a Muramyl Dipeptide (MDP) Analogue, Acts as Multifunctional Prodrug That Inhibits Tumor Growth and Metastasis” (J Med Chem, 2018).
Calls of active or inactive are those of the source. The rule behind the calls is not given here.

Experiments:
[1] = test system: 4T1; experiment: Antitumor activity against mouse 4T1 cells xenografted with BALB/c mouse assessed as reduction lung metastatic nodules at 5.7 mg/kg,iv administrated once per week for 4 weeks; type: functional, organism-based
Outline: (§1)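 4T1 cells injected into mammary fat pads of BALB/c mice. Dosing iv once per week for 4 weeks, saline vehicle; single-agent arms were given alone or with the peptide component (5b or 6). Endpoints were body weight, tumour volume, tumour weight, lung metastatic nodule count and lung metastasis score. Mean ± SEM, n = 10; ANOVA and Student's t test.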

[2] = test system: 4T1; experiment: Antitumor activity against mouse 4T1 cells implanted in BALB/c mouse assessed as decrease in lung MMP2 expression level at 5.7 mg/kg,iv administrated once per week for 4 weeks in presence of compound 5b by western blot assay; type: functional, organism-based
Outline: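 4T1 cells injected into mammary fat pads of BALB/c mice. Saline vehicle or test article given iv once weekly for 4 weeks. Spleen, lung and tumor lysates immunoblotted for MMP2/MMP9 with β-actin as loading control. Bands averaged over five mice per group, representative of two independent experiments.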

[3] = test system: 4T1; experiment: Antitumor activity against mouse 4T1 cells implanted in BALB/c mouse assessed as decrease in lung injury at 5.7 mg/kg,iv administrated once per week for 4 weeks by H and E staining based assay; type: functional, organism-based
Outline: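 BALB/c mice bearing orthotopic mammary fat pad 4T1 tumors, dosed iv weekly for 4 weeks with saline vehicle as control. Lung sections stained with hematoxylin and eosin and examined by light microscopy at 40× for metastasis, inflammatory infiltration and alveolar wall thickening.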

[4] = test system: 4T1; experiment: Antitumor activity against mouse 4T1 cells xenografted with BALB/c mouse assessed as decrease in tumor volume at 5.7 mg/kg,iv administrated once per week for 4 weeks; type: functional, organism-based; outline: as §1
[5] = test system: 4T1; experiment: Antitumor activity against mouse 4T1 cells implanted in BALB/c mouse assessed as decrease in tumor MMP9 expression level at 5.7 mg/kg,iv administrated once per week for 4 weeks in presence of compound 5b by western blot assay; type: functional, organism-based
Outline: (§2)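 Tumour-bearing BALB/c mice (4T1 cells into mammary fat pad) given iv saline vehicle or test agents once weekly for 4 weeks. Tumours excised and probed by western blot for MMP9, MMP2 and NOD1, β-actin as loading control. Bands averaged over five mice per group; representative of two independent experiments.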

[6] = test system: 4T1; experiment: Antitumor activity against mouse 4T1 cells xenografted with BALB/c mouse assessed as inhibition of tumor growth at 5.7 mg/kg,iv in presence of compound 5b administrated once per week for 4 weeks; type: functional; conditions: 4T1, 672 h; outline: as §1
[7] = test system: 4T1; experiment: Antitumor activity against mouse 4T1 cells implanted in BALB/c mouse assessed as increase in tumor NOD1 expression level at 5.7 mg/kg,iv administrated once per week for 4 weeks by western blot assay; type: functional, organism-based; outline: as §2
[8] = test system: 4T1; experiment: Antitumor activity against mouse 4T1 cells xenografted with BALB/c mouse assessed as inhibition of tumor growth at 5.7 mg/kg,iv administrated once per week for 4 weeks; type: functional; conditions: 4T1, 672 h; outline: as §1
[9] = test system: 4T1; experiment: Antitumor activity against mouse 4T1 cells implanted in BALB/c mouse assessed as decrease in serum IL-6 level at 5.7 mg/kg,iv administrated once per week for 4 weeks in presence of MDA-205 by ELISA; type: functional, organism-based
[10] = AUC (0-t) in Beagle dog at 1 mg/kg,iv measured upto 24 hrs; type: ADME, organism-based, Canis lupus familiaris; parameters: dose 1 mg/kg, time < 24 hrs, route iv; conditions: in vivo
Outline: (§3)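 Single iv dose: rats 2, 4 or 8 mg/kg by intravenous injection; Beagle dogs 1, 2 or 4 mg/kg by intravenous infusion. Plasma concentration–time data were analysed by sex and pooled. Reported parameters: Cmax, Tmax, AUC0−t, AUC0−∞, MRT0−∞, t1/2, CL, Vss, given as mean ± SD.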

[11] = Toxicity in Beagle dog assessed as effect on respiratory frequency at 1 to 4 mg/kg,iv; type: organism-based, Canis lupus familiaris; conditions: in vivo, dose 1-4 mg/kg
[12] = Toxicity in Beagle dog assessed as maximal non-toxic dose at iv administration; type: organism-based, Canis lupus familiaris; conditions: in vivo, read-out: MNTD
[13] = Toxicity in BALB/c mouse xenografted with human NCI-H1975 cells assessed as body weight loss at 10 mg/kg,iv administrated once per week for 3 weeks; type: organism-based; conditions: in vivo, 504 h
[14] = Volume of distribution at steady state in female Beagle dog at 4 mg/kg,iv measured upto 24 hrs; type: ADME, organism-based, Canis lupus familiaris; conditions: in vivo, read-out: Vdss
[15] = MRT (0 to infinity) in female rat at 4 mg/kg,iv measured upto 24 hrs; type: ADME, organism-based; conditions: in vivo
[16] = Clearance in female Beagle dog at 1 mg/kg,iv measured upto 24 hrs; type: ADME, organism-based, Canis lupus familiaris; conditions: in vivo
Outline: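 Beagle dogs were given a single iv infusion at 1, 2 or 4 mg/kg. Plasma parent drug and released docetaxel were followed over time. Cmax, Tmax, AUC, MRT, t1/2, CL and Vss were reported by sex and for all dogs combined.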

[17] = MRT (0 to infinity) in male rat at 8 mg/kg,iv measured upto 24 hrs; type: ADME, organism-based; conditions: in vivo
[18] = Stability in rat plasma assessed as compound remaining at 1 uM incubated for 6 hrs; type: ADME, cell-free
[19] = AUC (0-infinity) in rat at 4 mg/kg,iv measured upto 24 hrs; type: ADME, organism-based; parameters: dose 4 mg/kg, time < 24 hrs, route iv; conditions: in vivo; outline: as §3
[20] = Prodrug conversion in mouse tumor implanted with mouse 4T1 cells assessed as MRT of docetaxel at 4 mg/kg,iv measured upto 72 hrs; type: ADME, organism-based, Neoplasm; conditions: in vivo
[21] = test system: SF-295; experiment: Antiproliferative activity against human SF-295 cells assessed inhibition of cell growth incubated for 72 hrs by SRB assay; type: functional, cell-based; conditions: SF-295, 72 h
[22] = Drug metabolism in rat bile assessed as metabolite docetaxel formation at 4 mg/kg,iv measured after 24 hrs; type: ADME, organism-based; conditions: in vivo
[23] = Drug distribution in rat lung at 4 mg/kg,iv measured by 0.25 hrs; type: ADME, organism-based; conditions: in vivo
Outline: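 Rats received 4 mg/kg iv. Parent drug and released docetaxel were assayed in tissues and plasma from the first sampling at 0.25 h to 24 h. The lower limit of quantitation was 200 ng/g.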

[24] = Toxicity in BALB/c mouse xenografted with human NCI-H1975 cells assessed as side effects at 10 mg/kg,iv administrated once per week for 3 weeks; type: organism-based; conditions: in vivo, 504 h
[25] = Chronic toxicity in female Beagle dog at 3 to 18 mg/kg,iv administered once per week for 30 days; type: organism-based, Canis lupus familiaris; conditions: in vivo, 720 h, dose 3-18 mg/kg, time 30 day
Outline: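 Long-term toxicity: rats given iv 2, 4 or 8 mg/kg and dogs 3, 6 or 18 mg/kg once weekly over 30 days; toxicokinetics recorded; highest non-severely toxic dose determined by sex.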

[26] = Volume of distribution at steady state in female Beagle dog at 2 mg/kg,iv measured upto 24 hrs; type: ADME, organism-based, Canis lupus familiaris; conditions: in vivo, read-out: Vdss
[27] = test system: 4T1; experiment: Antitumor activity against mouse 4T1 cells xenografted with BALB/c mouse assessed as inhibition of tumor growth at 5 to 20 mg/kg,iv administrated once per week for 4 weeks; type: functional, organism-based; conditions: dose 5-20 mg/kg
Outline: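 4T1 cells injected into the mammary fat pad of BALB/c mice; iv saline vehicle or 5, 10 or 20 mg/kg once weekly for 4 weeks; body weight, tumour volume, tumour weight, lung metastatic nodule count and metastasis score recorded; n = 10, mean ± SEM, ANOVA and Student's t test.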

[28] = biological target: Cytochrome P450 1A2 (Homo sapiens, UniProt P05177); experiment: Inhibition of CYP1A2 in human liver microsomes using probe substrate at 0.1 to 100 uM in presence of NADPH; type: ADME, Microsome; conditions: dose 0.1-100 µM
Chain of Cytochrome P450 1A2 (P05177 whole entry): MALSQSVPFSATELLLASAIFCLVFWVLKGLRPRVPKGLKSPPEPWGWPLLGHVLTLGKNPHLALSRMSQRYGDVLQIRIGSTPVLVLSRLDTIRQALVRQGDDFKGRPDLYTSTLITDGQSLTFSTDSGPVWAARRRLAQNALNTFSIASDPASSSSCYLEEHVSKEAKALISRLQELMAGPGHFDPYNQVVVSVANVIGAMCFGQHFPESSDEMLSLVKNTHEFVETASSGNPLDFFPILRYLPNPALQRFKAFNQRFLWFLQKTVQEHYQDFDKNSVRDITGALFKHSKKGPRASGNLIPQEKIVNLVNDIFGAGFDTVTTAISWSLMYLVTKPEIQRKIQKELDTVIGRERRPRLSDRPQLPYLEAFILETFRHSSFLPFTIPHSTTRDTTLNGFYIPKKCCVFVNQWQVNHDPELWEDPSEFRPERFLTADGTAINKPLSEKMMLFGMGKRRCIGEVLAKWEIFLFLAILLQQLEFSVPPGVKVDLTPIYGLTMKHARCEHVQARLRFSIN

[29] = Stability in rat plasma assessed as compound remaining at 40 uM incubated for 6 hrs; type: ADME, cell-free
[30] = AUC (0-t) in rat at 8 mg/kg,iv measured upto 24 hrs; type: ADME, organism-based; parameters: dose 8 mg/kg, time < 24 hrs, route iv; conditions: in vivo; outline: as §3

In the case of `CC(=O)O[C@@]12CO[C@@H]1C[C@H](O)[C@@]1(C)C(=O)[C@H](O)C3=C(C)[C@@H](OC(=O)[C@H](O)[C@@H](NC(=O)OC(C)(C)C)c4ccccc4)C[C@@](O)([C@@H](OC(=O)c4ccccc4)[C@H]21)C3(C)C` [DOCETAXEL ANHYDROUS], the Activity [1] is reported as “inactive”, the Activity [2] is reported as “inactive” and the Activity [3] is reported as “Active”. The Activity [4] was “Active”, the Activity [5] was “inactive” and the inhibition in vivo at 5.7 mg/kg [6] was 14.4%. For the same compound, the Activity [7] was “inactive”, the inhibition in vivo at 5.7 mg/kg [8] was 19.6% and the Activity [9] was “Active”.
In the case of `CC(=O)O[C@@]12CO[C@@H]1C[C@H](O)[C@@]1(C)C(=O)[C@H](O)C3=C(C)[C@@H](OC(=O)[C@H](OC(=O)CCC(=O)NCCCC[C@H](NC(=O)CC[C@@H](NC(=O)[C@H](C)NC(=O)/C=C/c4ccc(F)cc4Cl)C(N)=O)C(=O)O)[C@@H](NC(=O)OC(C)(C)C)c4ccccc4)C[C@@](O)([C@@H](OC(=O)c4ccccc4)[C@H]21)C3(C)C`, the AUC(0-t) at 24 h [10] is reported as 1590 ng·h/mL, the Activity [11] is reported as “Non-Toxic” and the NOAEL [12] is reported as 6 mg/kg. The Activity [13] was “Non-Toxic”, the Vd [14] was 0.087 L/kg and the MRT inf [15] was 15.7 min. For the same compound, the clearance [16] was 11.2 mL/min/kg, the MRT inf [17] was 37.9 min and the Stability [18] was “Stable”. The AUC(0-inf) [19] was 16900 ng·h/mL, the MRT [20] was 87.4 h and the IC50 [21] was 16.3 nM. The Drug metabolism [22] was “Metabolite_Detected”, the Drug uptake [23] was “Active” and the Activity [24] was “Non-Toxic”. The Activity [25] was “Non-Toxic”, the Vd [26] was 0.077 L/kg and the inhibition [27] was “Dose-Dependent Effect”. The “inhibition (INH)” value [28] was “Not Active”, the Stability [29] was “Stable” and the AUC(0-t) at 24 h [30] was 45800 ng·h/mL.
